Compound activity: PubChem, several laboratories
Sampled rows, rich in hits. Any-hit rate of the full collection: about 3.5%.
FXIa inh 1536 = human FXIa protease inhibitors, primary screen, biochemical, 1536-well; Coagulation factor XI (Homo sapiens), P03951; purified FXIa, Boc-Glu-Ala-Arg-AMC fluorogenic substrate; inhibition, % at 5 µM; 220,000 compounds, 0.14% hits; AID 798, 2007;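 active means inhibition of at least 40%; inactive means inhibition below 40%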;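 further: fluorescence of freed AMC excited at 355 nm; 0% = enzyme without compound and 100% = no enzyme blank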
FXIIa inh = human FXIIa protease inhibitors, primary screen, biochemical, 1536-well. Coagulation factor XII (Homo sapiens), P00748. purified FXIIa, Boc-QGR-AMC fluorogenic substrate, 2 h. inhibition, % at 5 µM. 220,000 compounds, 0.3% hits. AID 800, 2007; in the data active means inhibition above about 40%;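 further: 0% = enzyme with no compound and 100% = blank without enzyme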
Target sequence (P00748 20-372 limits assumed): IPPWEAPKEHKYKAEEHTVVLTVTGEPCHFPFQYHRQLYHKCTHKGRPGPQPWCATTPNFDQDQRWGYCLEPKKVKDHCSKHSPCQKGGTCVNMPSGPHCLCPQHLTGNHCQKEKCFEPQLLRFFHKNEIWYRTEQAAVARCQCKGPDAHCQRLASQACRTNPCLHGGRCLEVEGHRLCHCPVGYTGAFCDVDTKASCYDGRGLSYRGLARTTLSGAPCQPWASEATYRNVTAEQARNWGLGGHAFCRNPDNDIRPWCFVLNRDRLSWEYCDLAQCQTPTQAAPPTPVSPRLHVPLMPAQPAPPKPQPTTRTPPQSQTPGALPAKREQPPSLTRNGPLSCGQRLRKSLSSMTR
Target sequence (P00748 373-615 limits assumed): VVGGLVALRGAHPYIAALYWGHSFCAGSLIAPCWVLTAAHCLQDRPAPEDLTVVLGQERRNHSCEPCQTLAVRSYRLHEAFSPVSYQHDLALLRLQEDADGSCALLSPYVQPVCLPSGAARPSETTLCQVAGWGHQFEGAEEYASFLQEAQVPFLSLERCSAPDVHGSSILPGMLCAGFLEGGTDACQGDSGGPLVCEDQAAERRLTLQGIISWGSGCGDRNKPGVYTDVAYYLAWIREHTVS
AHR activator = AHR activators, primary screen, cell-based, luminescence, luciferase reporter, human. AID 2796, 2010. activation, % at 5 µM. Aryl hydrocarbon receptor (Homo sapiens), P35869. AHR-responsive luciferase reporter cells. 320,000 compounds, 2.5% hits; in the data active means activation above about 47%;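 further: 0% = vehicle wells and 100% = reference agonist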
hK5 inh = human KLK5 protease inhibitors, primary screen, biochemical, 1536-well; recombinant hK5, fluorogenic AMC substrate cleavage; 210,000 compounds, 0.59% hits; inhibition, % at 5 µM; Kallikrein-5 (Homo sapiens), Q9Y337;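 active means inhibition of 40% or more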;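 further: 0% = enzyme controls without compound and 100% = no-enzyme blanks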
STAT3 activator = IL-6 driven STAT3 reporter potentiators, primary screen, U3A cells, luciferase, luminescence, MLSCN library. activation (% of control), % at 5.6 µM. AID 871, 2007. 190,000 compounds, 0.91% hits. IL-6 STAT3-luciferase reporter; 100% = signal with IL-6 EC80 alone;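 active means activation above the screen-wide mean of compound activation plus 3 SD, cut at about 130% in these data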;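 further: 0% = background luminescence of wells with medium and substrate only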
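System – human U3A cells carrying STAT3-luciferase construct · Probe or stimulus – Interleukin-6, 33 ng/mL · Schedule – compound 1 h, then IL-6 6 h at 37 °C · Signal – luminescence from STAT3-driven luciferase reporter · Evaluation – percent of IL-6-only median luminescence · Benchmarks – IL-6-only high control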
Thrombin inh = human alpha-thrombin inhibitors, primary screen, counter-screen for coagulation protease inhibitor project, biochemical, 1536-well, fluorogenic AMC substrate; 220,000 compounds, 0.26% hits; inhibition, % at 5 µM; Boc-VPR-AMC fluorogenic substrate cleavage; Prothrombin (Homo sapiens), P00734;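 active means inhibition at or above 40%; inactive means inhibition below 40%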;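 further: 0% = enzyme with no compound and 100% = wells without enzyme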
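System – human alpha-thrombin · Medium – pH 7.5 Tris (50 mM) with NaCl 150 mM, Tween 20 0.05% · Compound – single-point dosing at 5 µM, 0.2% DMSO · Incubation – enzyme reaction carried out at room temperature · Technique – fluorescence of released AMC, ex 355 nm, em 460 nm · Read-out basis – % inhibition of thrombin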
The depositor's hits bear a star; / = no result given.

SMILES | FXIa inh 1536 | FXIIa inh | AHR activator | hK5 inh | STAT3 activator | Thrombin inh
CCN(C[C@H]1N[C@@](Cc2ccccc2)(C(=O)OC)[C@H]2C(=O)N(Cc3ccccc3)C(=O)[C@@H]12)C(=O)Nc1ccc(C(F)(F)F)cc1 | / | / | 1 | / | / | /
CC(C)OC(=O)c1cccc(NC(=O)CSc2nnc(N)s2)c1 | 34 | 103* | 2 | 37 | 95 | 18
Cc1ccc(S(=O)(=O)N2CCC(CN3C(=O)c4cccc5cccc(c45)C3=O)CC2)cc1 | -5 | 10 | -8 | 8 | 186* | -3
Cc1ccc(NC(=S)NNC(=O)c2ccccc2OC(F)F)cc1 | 0 | 19 | 102* | -237 | 108 | 0
O=C(CN1CCOCC1)Nc1c2c(nc3ccccc13)N(Cc1ccccc1)CC2 | 3 | -3 | 55* | -2 | 119 | 1
CN(C)c1ccc(-c2nc3ccccn3c2/N=C/c2ccc(Br)cc2)cc1 | 6 | 17 | 47* | -15 | 90 | -3
O=C1CC(C2CCCO2)C(=O)N1Cc1ccccc1 (stereo unspecified) | 4 | 12 | -1 | -7 | 104 | 4
Cc1ccc(S(=O)(=O)N2CCOCC2)cc1C(=O)NC1CCSc2ccccc21 (stereo unspecified) | / | / | 6 | / | / | /
CCOC(=O)Cn1cc(C#N)c2ccccc21 | -3 | 8 | -1 | -1 | 102 | -5
CCOC(=O)Cc1c(C)nc2cc(-c3ccc(C)cc3)[nH]n2c1=O | 1 | 15 | 20 | -6 | 119 | 4
CCOC(=O)N1CCN(C(=O)c2ccc3c(=O)n(Cc4ccc(OC)cc4)c(=S)[nH]c3c2)CC1 | 14 | 18 | 2 | 48* | 93 | 15
Cc1cccc(C)c1OC(=O)CN1C(=O)c2ccccc2C1=O | / | / | 2 | / | / | /
COc1ccc(C(=O)N/N=C/c2c[nH]c3ccccc23)cc1 | / | / | 56* | / | / | /
O=C(CCCN1C(=O)c2cccc3cccc(c23)C1=O)NCc1cccnc1 | 36 | 49* | -5 | 39 | 80 | 20
COc1ccccc1C(=O)NC(=S)Nc1ccccc1N1CCCC1 | / | / | 53* | / | / | /
c1cncc(-c2nc(NCCCn3ccnc3)c3ccccc3n2)c1 | 3 | 3 | 75* | 1 | 98 | -1
C=CCn1c(=NC(=O)C2CCCCC2)sc2cc(NC(C)=O)ccc21 | -5 | 4 | 1 | 11 | 90 | 9
CC(C)(C)c1ccc(C(=O)Nc2ncn[nH]2)cc1 | -2 | 7 | 70* | -1 | 91 | -12
Cc1nc(C(=O)Nc2ccccc2)sc1C(=O)Nc1ccccc1 | 1 | 10 | 2 | 0 | / | 1
Cc1nn(-c2ccc(N3CCOCC3)nn2)c(C)c1CCC(=O)NCc1ccccc1 | / | / | 2 | / | / | /
O=C(O)c1cc(-c2ccc(/C=N/Nc3ccc(Cl)cc3)o2)ccc1Cl | 5 | 8 | 71* | -27 | 116 | 26
CCCc1cc(NCCCn2ccnc2)n2nc(C)c(-c3ccccc3)c2n1 | 0 | 6 | 63* | -8 | / | 2
COC(=O)Nc1ccc2c(c1)ncn2C1CCCCC1 | 4 | 14 | 66* | 5 | 87 | -1
CCn1cc(C2=NC(CCSC)CO2)c2ccccc21 (stereo unspecified) | 6 | 14 | 11 | 8 | 97 | 7
C/C(=N/Nc1cc(-c2ccccc2)nc(-c2ccccc2)n1)c1ccc(O)cc1 | -3 | 4 | 66* | -4 | 98 | -7
SMILES | FXIa inh 1536 | FXIIa inh | AHR activator | hK5 inh | STAT3 activator | Thrombin inh
O=C(NC(C(=O)N/N=C/c1ccccn1)c1n[nH]c(=O)c2ccccc12)c1ccccc1 (stereo unspecified) | -6 | 0 | 6 | -4 | / | -5
CC1CCCCN1C(=O)c1ccc(C(=O)c2ccccc2)cc1 (stereo unspecified) | / | / | 0 | / | / | /
O=C(C1CCCN(Cc2ccccc2F)C1)N1CCc2ccccc2C1 (stereo unspecified) | 2 | 9 | -2 | -1 | / | -4
COc1cc(=O)n2c(n1)SCCC2 | 2 | 16 | 2 | -22 | 103 | 2
COc1ccc(NC(C)=O)cc1NC(=O)c1ccc2ccccc2c1 | -3 | 9 | 74* | -5 | 98 | 7
CC(=O)c1ccc(NC(=O)COC(=O)/C=C/c2cccs2)cc1 | / | / | 2 | / | / | /
C/C(=N\NC(=O)c1nn(C)c(C)c1Br)c1ccc(NC(=O)c2ccccc2F)cc1 | 3 | 14 | -1 | -20 | 80 | -2
CC(=O)N(CCc1cccc(C)c1)Cc1cc2cc(C)ccc2[nH]c1=O | / | / | 49* | / | / | /
O=C(CCn1ccc2ccccc21)NC1CCCc2ccccc21 (stereo unspecified) | -3 | 7 | 18 | -17 | 126 | -3
COc1ccc(NCc2nn(CC(=O)c3ccc(Br)cc3)c3[n+]2CCCCC3)cc1 | -6 | -2 | 0 | -4 | 96 | -10
Cc1ccc(/C=C/C(=O)N2CCc3ccccc3C2)cc1 | 5 | 14 | 27 | 16 | 98 | 2
COc1ccc(OCc2cc(C(=O)NC3CCOC(C)(C)C3)no2)c2ccccc12 (stereo unspecified) | / | / | 67* | / | / | /
CCc1ccc(NC(=O)CSc2nc3ccccc3nc2N2CCCC2)cc1 | / | / | 3 | / | / | /
COc1ccc(OC)c(Nc2nc(-c3sc(N)nc3C)cs2)c1 | 1 | -1 | 46 | 2 | 101 | 3
Cc1c(C(=O)Nc2ccc3c(c2)OCO3)oc2ccccc12 | / | / | 76* | / | / | /
Cn1c(SCC(=O)N2CCc3ccccc3C2)nnc1-c1ccncc1 | -15 | 14 | -1 | -11 | 97 | 3
Cc1ccccc1Nc1nnc(SCc2cc(=O)n3ccsc3n2)s1 | 4 | 9 | 6 | 6 | 103 | 3
O=C(/C=C/c1ccco1)Nc1cccc(S(=O)(=O)N2CCOCC2)c1 | -5 | 1 | 50* | -6 | 100 | -10
CC(C)(C)C(=O)COC(=O)CNC(=O)c1ccc(Oc2ccccc2)cc1 | 1 | 34 | 0 | 44* | 111 | 5
Cc1ncoc1C(=O)N1CCCC(N2CCN(c3cccc(C(F)(F)F)c3)CC2)C1 (stereo unspecified) | / | / | 55* | / | / | /
CC1(C)C(C=C(Cl)Cl)C1C(=O)N/N=C/c1ccccc1F (stereo unspecified) | / | / | -2 | / | / | /
Cc1cccc(NC(=O)CSCC(=O)NNC(=O)c2ccoc2C)c1 | / | / | 3 | / | / | /
O=C(O)COc1c(-c2ccccc2)oc2ccccc2c1=O | 9 | 18 | 2 | -15 | 104 | -14
CCN(CC)c1ccc(-c2nn3c(-c4n[nH]c5c4CCC5)nnc3s2)cc1 | -8 | -14 | 16 | -2 | 107 | -2
CCC(CC)c1nnc(NC(=O)c2ccc3ccccc3n2)s1 | 0 | 14 | 31 | -14 | 152* | 0
O=C(NCCc1ccc(O)c(O)c1)C1COc2ccccc2O1 (stereo unspecified) | / | / | 5 | / | / | /
